From PubChem BioAssay
Hits are enriched below; roughly 3.1% of the tested compounds scored in any of these assays.
OX1R antag-1: blocks the human orexin 1 receptor. inhibition, % at 6.6 µM. 330,000 tested, 1.8% active. OX1R-expressing cells, FRET antagonist read-out. O43613; in the data active = inhibition mostly above about 38%, no sharp cut-off; inactive = mostly below about 40%
GPR7 antag: human neuropeptides B/W receptor 1 antagonism; P48145; GPR7-expressing cells, fluorescence antagonist assay; inhibition, % at 4.4 µM; 290,000 tested, 1.1% active; in the data active = inhibition above about 16%, passing the limit was not always enough;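 also: cells stimulated with the agonist NPW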
Target sequence (P48145 whole entry, looked up): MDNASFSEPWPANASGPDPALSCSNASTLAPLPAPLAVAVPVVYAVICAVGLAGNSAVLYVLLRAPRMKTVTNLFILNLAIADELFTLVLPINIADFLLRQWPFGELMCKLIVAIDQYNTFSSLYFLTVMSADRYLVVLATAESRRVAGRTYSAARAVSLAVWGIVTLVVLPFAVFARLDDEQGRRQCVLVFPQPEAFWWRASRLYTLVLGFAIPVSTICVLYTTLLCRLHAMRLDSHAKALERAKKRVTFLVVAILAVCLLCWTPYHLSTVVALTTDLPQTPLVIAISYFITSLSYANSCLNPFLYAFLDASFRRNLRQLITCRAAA
GalR3 antag: antagonists of human GalR3; HEK293 GalR3-CNG cAMP membrane potential fluorescence; galR3 body fused to GalR1 C-terminus; inhibition, % at 3 µM; 360,000 tested, 0.44% active; AID 651719;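 active = inhibition above the screen-wide average plus 3 SD, cut at about 13% in these data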;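 also: forskolin and galanin both at EC90 stimulate the cells; cAMP rise reported by CNG channel membrane potential dye signal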
Target sequence (O60755 1-299 limits assumed): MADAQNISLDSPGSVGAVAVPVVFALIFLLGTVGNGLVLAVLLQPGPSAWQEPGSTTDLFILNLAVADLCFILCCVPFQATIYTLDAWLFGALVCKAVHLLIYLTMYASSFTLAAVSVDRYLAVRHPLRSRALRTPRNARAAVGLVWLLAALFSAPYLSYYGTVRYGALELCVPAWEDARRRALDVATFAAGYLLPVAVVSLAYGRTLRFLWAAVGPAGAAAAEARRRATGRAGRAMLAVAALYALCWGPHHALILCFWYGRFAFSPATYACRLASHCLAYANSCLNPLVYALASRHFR
OX1R antag-2: antagonists of human orexin 1 receptor; O43613; CHO/OX1R cells, Fluo-8 calcium fluorescence, orexin A; inhibition, % at 5 µM; 330,000 tested, 0.43% active; AID 434989;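 active = inhibition above its plate's threshold, mean inhibition of all tested compounds on the plate plus 3 SD, cut at about 37% in these data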
CHO parental Ca: counter-screen: ATP calcium response change in parental CHO cells | AID 463079 | 330,000 tested, 0.63% active | parental CHO-K1, ATP-induced calcium, Fluo-8 fluorescence | inhibition, % at 5.6 µM;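 active = inhibition above that plate's mean sample inhibition plus 3 SD, cut at about 26% in these data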
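Test system: parental CHO cells; detection: calcium-sensitive Fluo-8 fluorescence; evaluation: percent inhibition of calcium signal; also added: ATP as calcium-mobilizing challenge; repeats: one well per compound; control set: ATP-challenged DMSO wells low, unchallenged DMSO wells high; compound: single nominal dose of 5.6 µM per compound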
OX1R Ca confirm: OX1R (human) antagonism, confirmed; shares compounds with OX1R antag-2; CHO/OX1R cells, orexin A calcium Fluo-8 fluorescence; inhibition, % at 5 µM; 1,100 tested, 38% active; in the data active = inhibition above about 29%
CHO Ca counter: counter-screen: parental CHO calcium response change, triplicate. shares compounds with OX1R antag-2. parental CHO-K1, ATP-induced calcium, Fluo-8 fluorescence. inhibition, % at 5.6 µM. 1,100 tested, 9.3% active. AID 492965;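 active = inhibition above a per-plate limit, the mean inhibition of that plate's test compounds plus 3 SD, cut at about 25% in these data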
Numbers stand for hits; - = inactive; . = no result shown.

SMILES	OX1R antag-1	GPR7 antag	GalR3 antag	OX1R antag-2	CHO parental Ca	OX1R Ca confirm	CHO Ca counter
O=C(/C=C/c1ccccc1)NCc1cccnc1	-	-	-	-	-	.	.
COC(=O)[C@H](CC(C)C)NC(=O)NC1CCCc2ccccc21 (some centres undefined)	-	-	-	-	-	-	-
COc1ccccc1C(=O)COC(=O)c1ccc(N(C)C)cc1	-	-	-	-	-	-	-
COc1ccc2oc(=O)c(-c3cn4ccc(C)cc4n3)cc2c1	-	-	-	-	-	.	.
CCC(=O)/C=C1/Sc2ccccc2N1CC	-	-	-	-	-	.	.
COc1ccc2c(c1)CC(N1CCN(C)CC1)c1cc(OC)ccc1S2 (centres undefined)	-	.	-	45	-	-	-
CC(=O)c1c(C)[nH]c(C(=O)CN2CCN(S(=O)(=O)c3ccc(C(C)C)cc3)CC2)c1C	-	.	-	-	-	-	-
CCOc1cc2c(cc1/C=C/c1noc(C)c1[N+](=O)[O-])OC(C)C2 (centres undefined)	-	-	-	-	-	51	44
COc1ccccc1OCCCCCc1c(C)n[nH]c1C	-	-	-	-	-	-	-
CCOc1ccc2nc(SCCNS(=O)(=O)c3ccccc3)sc2c1	-	-	-	50	-	-	-
S=C(NCc1cccnc1)Nc1cccc2ccccc12	-	-	-	-	-	-	-
O=C(OCc1cn([C@@H]2C[C@H](c3ccccc3)N(C(=O)C3CCCCC3)C[C@H]2O)nn1)c1ccccc1	.	.	-	.	.	.	.
COc1ccc(CNC(=O)C(c2ccc(C)o2)N(Cc2cccs2)C(=O)Cc2cccs2)cc1 (centres undefined)	-	-	-	46	-	-	-
COc1ccc(C)cc1Nc1n[n+](-c2ccccc2)c(-c2ccc(OC)c(OC)c2OC)s1	-	-	-	-	-	.	.
O=C1c2ccccc2C(=O)C12OC2c1ccc(Cl)cc1Cl (centres undefined)	-	-	-	-	-	.	.
O=C1c2cccc3c(N4CCCCC4)ccc(c23)C(=O)N1CCO	-	-	-	-	-	.	.
COc1ccc(C2CC(=O)C(c3ccc(Cl)c(Cl)c3)=CN2Cc2ccccc2)cc1 (centres undefined)	.	.	-	.	.	.	.
O=C(NC(=S)N1CCN(c2ccc(F)cc2)CC1)c1ccccc1	.	.	-	.	.	.	.
NC(=NCc1ccccc1)c1cccc([N+](=O)[O-])c1	-	-	-	-	-	.	.
Cc1c(NC(=O)CN2CCCC(C)C2)ccc2nsnc12 (centres undefined)	-	-	-	-	-	.	.
Cc1ccc(C(=O)OCn2ncc(Cl)c(Cl)c2=O)cc1	-	-	-	-	-	73	-
O=C(CSc1nc2ccccc2[nH]1)Nc1ccccc1N1CCOCC1	-	-	-	-	-	35	-
CCCSc1nsc(NC(=O)Nc2ccc(F)cc2F)n1	-	-	-	-	-	.	.
O=S(=O)(NC1CCCCC1)c1cccc2nsnc12	-	-	-	-	-	.	.
C=CCOc1ccc(C(=O)N(Cc2ccc(N(C)C)cc2)C2CCS(=O)(=O)C2)cc1 (centres undefined)	-	-	-	-	-	.	.
SMILES	OX1R antag-1	GPR7 antag	GalR3 antag	OX1R antag-2	CHO parental Ca	OX1R Ca confirm	CHO Ca counter
Cc1noc(C)c1C(=O)OCC(=O)c1cc(C)n(Cc2ccccc2Cl)c1C	-	-	-	49	-	-	-
CCN1CCN(S(=O)(=O)c2ccc(-c3cc(C)no3)s2)CC1	-	-	-	-	-	.	.
Cc1cc(OC2CCCCC2)nc(NCc2ccccc2)n1	-	-	-	-	-	.	.
CCOC(=O)CSc1nnc(-c2ccc(NS(=O)(=O)c3ccc(C)cc3)cc2)o1	-	-	-	-	-	36	27
Cc1ccc(NC(=S)N/N=C/c2ccc(Cl)c([N+](=O)[O-])c2)cc1	-	-	-	-	-	.	.
Cc1sc2nc(C3CC3)nc(NCCNS(C)(=O)=O)c2c1C	-	-	-	-	-	.	.
COC(=O)c1ccc2nc(-c3cccc(Cl)c3)c(Cc3ccsc3)n2c1	.	.	-	.	.	.	.
O=C(OCn1ncc(Cl)c(Cl)c1=O)c1ccc(C(F)(F)F)cc1	.	-	-	.	.	.	.
COc1cccc(CN(C)C(=O)c2ccccc2Sc2ccccc2C#N)c1	-	-	-	-	-	.	.
O=C(CCNC(=O)c1ccc(Br)o1)NC1CCCC1	-	-	-	-	-	-	-
O=C(COC(=O)c1cccc(S(=O)(=O)N2CCOCC2)c1)Nc1nc(-c2ccccc2Cl)cs1	-	-	-	-	-	36	26
Cc1cc(Br)ccc1SCC(=O)N1CCN(S(=O)(=O)c2ccccc2)CC1	-	-	-	-	-	.	.
C#CCN(C[C@H]1[C@H](OC(=O)NCc2ccccc2F)[C@H](OC(=O)NCc2ccccc2F)C[C@H]2C(=O)N(c3ccccc3)C(=O)[C@@H]12)S(=O)(=O)c1ccc(C)cc1	.	.	-	.	.	.	.
CC(C)=CCC/C(C)=C/CNC(=O)C[C@H]1C[C@H](C(=O)N2CCCCC2)[C@@]2(C)c3[nH]c4cc(CCC(=O)N(C)C)ccc4c3CCN2C1=O	-	.	.	49	-	-	-
Cc1ccc(Nc2nc3ccccc3nc2Nc2c(C)n(C)n(-c3ccccc3)c2=O)cc1	-	-	-	57	-	-	-
CCNC(=O)C1(C)CCN(C(=O)c2ccc3c(c2)CCO3)C1 (centres undefined)	.	.	-	.	.	.	.
CCOC(=O)C1(Cc2ccccc2C)CCCN(C(=O)c2ccoc2)C1 (centres undefined)	-	-	-	-	-	.	.
O=C(NCC1COc2ccccc2O1)c1ccc(Cl)c(S(=O)(=O)N2CCOCC2)c1 (centres undefined)	-	.	-	-	-	.	.
CC(C)c1ccc(S(=O)(=O)/N=C2\C=C(NS(=O)(=O)c3ccccc3)C(=O)c3ccccc32)cc1	-	-	-	-	-	.	.
CCN(CC)C(=O)/C(=C\c1cccc([N+](=O)[O-])c1)NC(=O)c1ccco1	-	-	-	-	-	.	.
C[C@]12C=CC(=O)C=C1CC[C@@H]1[C@@H]2[C@@H](O)C[C@@]2(C)[C@H]1CC[C@]2(O)C(=O)COC(=O)CCC(=O)NCCc1ccc(O)cc1	.	-	-	.	.	.	.
CC(C)OC(=O)CSc1nc2c(c(C3CC=CCC3)c1C#N)CCC2 (centres undefined)	-	-	-	54	-	-	-
CCc1ccc(NS(=O)(=O)c2ccc3[nH]cc(C(=O)N4CCc5ccccc54)c(=O)c3c2)cc1	-	-	-	-	-	32	-
O=C(CN1CCCC1)Nc1ccc2c(c1)CCC2	-	-	-	-	-	.	.
C[C@H]1[C@@H](c2ccccc2)Oc2c(Cl)cccc2S(=O)(=O)N1C	.	.	-	.	.	.	.
